Measured values taken from ChEMBL document CHEMBL2176910, “Identification of small molecule inhibitors of amyloid β-induced neuronal apoptosis acting through the imidazoline I(2) receptor” (J Med Chem, 2012).
pKi: −log10 of the molar value. The source made the active and inactive calls. The rule behind the calls is not given here.

Tests used:
[1] = target: T1, MAO-B (amine oxidase [flavin-containing] B) (Homo sapiens, UniProt P27338); assay: Inhibition of MAOB at 10 uM
T1 sequence (P27338 whole entry): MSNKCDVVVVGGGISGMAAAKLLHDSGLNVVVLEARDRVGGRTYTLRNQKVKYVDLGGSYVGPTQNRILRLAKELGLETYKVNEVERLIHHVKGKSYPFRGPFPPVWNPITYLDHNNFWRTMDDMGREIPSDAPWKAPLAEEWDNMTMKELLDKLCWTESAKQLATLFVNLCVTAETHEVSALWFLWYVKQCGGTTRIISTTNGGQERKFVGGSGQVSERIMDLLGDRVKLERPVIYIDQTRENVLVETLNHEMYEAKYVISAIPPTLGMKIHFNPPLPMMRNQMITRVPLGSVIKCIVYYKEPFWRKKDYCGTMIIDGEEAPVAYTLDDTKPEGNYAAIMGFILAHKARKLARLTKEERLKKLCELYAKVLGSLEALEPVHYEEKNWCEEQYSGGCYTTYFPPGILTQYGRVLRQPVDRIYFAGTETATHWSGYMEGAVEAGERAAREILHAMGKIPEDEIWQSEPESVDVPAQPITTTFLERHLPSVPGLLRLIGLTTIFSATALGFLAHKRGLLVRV
How it was run: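 Radioligand binding panel. Values are average percentages of inhibition of specific binding, measured against potent standard ligands for each target.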

[2] = target: Acetylcholinesterase (Homo sapiens) (UniProt P22303); assay: Inhibition of AChE at 10 uM
How it was run: (§1)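 Part of an in vitro radioligand binding panel. Each target was tested against a potent standard radioligand for that site. The read-out was percent inhibition of specific binding, reported as an average value.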

[3] = target: Melanocortin receptor 4 (Homo sapiens) (UniProt P32245); assay: Inhibition of radioligand binding to MC4R at 10 uM
[4] = target: T2, Muscarinic acetylcholine receptor M5 (Homo sapiens) (UniProt P08912); assay: Inhibition of radioligand binding to muscarinic M5 receptor at 10 uM; how it was run: as §1
T2 sequence (whole entry): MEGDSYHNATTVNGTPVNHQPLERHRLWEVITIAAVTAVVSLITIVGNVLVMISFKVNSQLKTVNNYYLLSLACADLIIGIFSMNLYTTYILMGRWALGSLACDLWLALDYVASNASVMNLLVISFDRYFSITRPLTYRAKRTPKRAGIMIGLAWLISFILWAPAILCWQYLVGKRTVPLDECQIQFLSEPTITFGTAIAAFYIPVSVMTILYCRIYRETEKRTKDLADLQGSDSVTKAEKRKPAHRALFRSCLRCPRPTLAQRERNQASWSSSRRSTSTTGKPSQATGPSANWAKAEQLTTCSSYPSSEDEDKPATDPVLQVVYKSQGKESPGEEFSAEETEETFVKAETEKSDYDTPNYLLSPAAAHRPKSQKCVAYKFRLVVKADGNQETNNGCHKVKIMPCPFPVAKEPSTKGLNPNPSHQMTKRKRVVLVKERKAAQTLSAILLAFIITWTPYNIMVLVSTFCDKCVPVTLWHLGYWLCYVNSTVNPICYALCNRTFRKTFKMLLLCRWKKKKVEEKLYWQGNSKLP

[5] = target: T3, Muscarinic acetylcholine receptor M4 (Homo sapiens) (UniProt P08173); assay: Inhibition of radioligand binding to muscarinic M4 receptor at 10 uM; how it was run: as §1
T3 sequence (whole entry): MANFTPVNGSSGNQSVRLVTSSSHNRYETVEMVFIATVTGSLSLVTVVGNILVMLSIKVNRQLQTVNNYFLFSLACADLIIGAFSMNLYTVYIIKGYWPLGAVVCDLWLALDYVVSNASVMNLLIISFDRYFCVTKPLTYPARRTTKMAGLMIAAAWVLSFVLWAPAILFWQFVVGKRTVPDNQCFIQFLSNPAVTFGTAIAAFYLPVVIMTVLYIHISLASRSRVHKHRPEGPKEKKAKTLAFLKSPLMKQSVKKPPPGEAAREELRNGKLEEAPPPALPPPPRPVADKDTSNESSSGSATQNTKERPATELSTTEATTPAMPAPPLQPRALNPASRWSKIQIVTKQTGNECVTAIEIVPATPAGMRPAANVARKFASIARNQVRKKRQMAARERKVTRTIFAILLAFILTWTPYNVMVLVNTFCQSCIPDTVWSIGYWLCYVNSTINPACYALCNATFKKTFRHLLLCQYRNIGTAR

[6] = target: Muscarinic acetylcholine receptor M3 (Homo sapiens) (UniProt P20309); assay: Inhibition of radioligand binding to muscarinic M3 receptor at 10 uM; how it was run: as §1
[7] = Inhibition of radioligand binding to alpha2 adrenergic receptor at 10 uM; how it was run: as §1
[8] = Displacement of [3H]idazoxan from rat cerebral cortex imidazole receptor 2 in presence of 1 uM yohimbine; type: tissue-based
Mus musculus = species on record: Mus musculus; assay: Inhibition of imidazole receptor 2 in mouse hippocampal neurons assessed as reduction in tPA-induced Erk1/2 activation at 30 uM pre-incubated for 4 hrs before tPA stimulation by ELISA; conditions: Hippocampus
How it was run: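 Primary mouse hippocampal neurons were stimulated with tPA (20 μg/mL, 1 h) with or without compound at 30 μM. Phospho-Erk1/2 was measured by ELISA with a phospho-specific antibody and normalized to total Erk1/2. Untreated cultures set the lower limit and tPA alone the upper limit.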

Nischarin = Nischarin (Homo sapiens, UniProt Q9Y2I1); assay: Inhibition of radioligand binding to imidazole receptor 1
Nischarin, sequence (Q9Y2I1 whole entry): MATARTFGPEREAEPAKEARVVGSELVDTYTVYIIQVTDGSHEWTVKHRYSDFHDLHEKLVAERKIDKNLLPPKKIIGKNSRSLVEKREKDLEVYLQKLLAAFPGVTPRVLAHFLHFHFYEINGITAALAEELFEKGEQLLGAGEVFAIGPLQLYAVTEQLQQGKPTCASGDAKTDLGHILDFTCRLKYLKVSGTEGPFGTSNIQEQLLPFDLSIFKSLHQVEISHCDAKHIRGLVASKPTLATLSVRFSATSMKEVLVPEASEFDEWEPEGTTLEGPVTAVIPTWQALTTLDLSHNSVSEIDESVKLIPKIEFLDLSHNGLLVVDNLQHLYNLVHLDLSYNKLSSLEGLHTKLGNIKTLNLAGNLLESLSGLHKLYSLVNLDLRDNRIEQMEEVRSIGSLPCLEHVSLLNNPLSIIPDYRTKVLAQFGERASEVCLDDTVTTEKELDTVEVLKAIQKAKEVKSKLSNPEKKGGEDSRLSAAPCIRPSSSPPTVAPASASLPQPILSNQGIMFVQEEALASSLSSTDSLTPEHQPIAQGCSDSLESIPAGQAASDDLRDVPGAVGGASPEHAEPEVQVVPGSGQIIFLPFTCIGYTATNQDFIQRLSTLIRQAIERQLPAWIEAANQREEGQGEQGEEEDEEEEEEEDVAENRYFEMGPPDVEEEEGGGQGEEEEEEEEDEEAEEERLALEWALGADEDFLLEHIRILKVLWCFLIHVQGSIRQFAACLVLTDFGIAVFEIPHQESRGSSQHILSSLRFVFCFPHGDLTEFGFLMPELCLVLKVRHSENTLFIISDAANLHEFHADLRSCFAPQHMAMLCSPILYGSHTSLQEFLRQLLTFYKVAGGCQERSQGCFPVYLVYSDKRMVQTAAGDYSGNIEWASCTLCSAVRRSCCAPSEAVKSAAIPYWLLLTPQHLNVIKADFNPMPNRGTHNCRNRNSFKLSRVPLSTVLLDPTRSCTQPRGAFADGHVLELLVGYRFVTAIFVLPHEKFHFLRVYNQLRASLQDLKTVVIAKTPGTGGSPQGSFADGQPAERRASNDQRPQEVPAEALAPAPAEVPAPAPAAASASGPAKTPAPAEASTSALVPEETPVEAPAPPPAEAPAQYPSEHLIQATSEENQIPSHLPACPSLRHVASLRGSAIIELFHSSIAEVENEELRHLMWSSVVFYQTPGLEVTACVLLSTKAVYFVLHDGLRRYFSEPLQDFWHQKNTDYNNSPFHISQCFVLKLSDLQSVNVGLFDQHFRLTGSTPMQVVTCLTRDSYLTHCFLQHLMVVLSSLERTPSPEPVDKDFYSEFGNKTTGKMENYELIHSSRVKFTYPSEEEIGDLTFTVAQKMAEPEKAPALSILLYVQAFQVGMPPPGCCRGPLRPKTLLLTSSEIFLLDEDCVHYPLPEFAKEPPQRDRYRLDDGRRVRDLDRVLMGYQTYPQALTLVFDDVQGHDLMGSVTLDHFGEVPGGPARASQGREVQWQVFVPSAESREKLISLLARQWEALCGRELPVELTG

Melanocortin receptor 4 (Homo sapiens), sequence (P32245 whole entry): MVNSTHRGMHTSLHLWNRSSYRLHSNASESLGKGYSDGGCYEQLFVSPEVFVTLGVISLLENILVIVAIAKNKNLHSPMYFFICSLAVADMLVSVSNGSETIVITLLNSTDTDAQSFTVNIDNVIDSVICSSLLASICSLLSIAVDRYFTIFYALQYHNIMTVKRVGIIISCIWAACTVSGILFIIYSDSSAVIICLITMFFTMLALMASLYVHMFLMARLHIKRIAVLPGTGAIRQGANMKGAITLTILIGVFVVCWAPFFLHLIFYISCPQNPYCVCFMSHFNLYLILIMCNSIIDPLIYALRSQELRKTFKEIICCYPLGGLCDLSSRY
Acetylcholinesterase (Homo sapiens), sequence (P22303 whole entry): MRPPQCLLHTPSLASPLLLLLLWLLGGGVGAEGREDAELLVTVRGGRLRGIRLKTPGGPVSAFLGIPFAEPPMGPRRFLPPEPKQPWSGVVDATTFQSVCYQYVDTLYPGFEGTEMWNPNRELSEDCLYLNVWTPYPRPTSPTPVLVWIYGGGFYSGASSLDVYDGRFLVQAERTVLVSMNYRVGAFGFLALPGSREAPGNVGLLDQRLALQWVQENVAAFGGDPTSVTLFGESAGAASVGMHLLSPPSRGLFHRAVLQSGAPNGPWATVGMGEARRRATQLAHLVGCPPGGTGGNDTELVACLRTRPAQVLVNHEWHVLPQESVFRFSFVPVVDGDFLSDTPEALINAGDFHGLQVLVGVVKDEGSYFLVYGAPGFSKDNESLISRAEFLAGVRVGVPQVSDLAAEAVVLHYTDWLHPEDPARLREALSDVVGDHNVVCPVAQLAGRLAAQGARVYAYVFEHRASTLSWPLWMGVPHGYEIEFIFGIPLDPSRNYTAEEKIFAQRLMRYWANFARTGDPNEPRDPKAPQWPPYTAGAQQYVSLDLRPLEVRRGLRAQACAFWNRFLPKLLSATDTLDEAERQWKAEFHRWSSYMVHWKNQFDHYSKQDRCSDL
Muscarinic acetylcholine receptor M3 (Homo sapiens), sequence (P20309 whole entry, looked up): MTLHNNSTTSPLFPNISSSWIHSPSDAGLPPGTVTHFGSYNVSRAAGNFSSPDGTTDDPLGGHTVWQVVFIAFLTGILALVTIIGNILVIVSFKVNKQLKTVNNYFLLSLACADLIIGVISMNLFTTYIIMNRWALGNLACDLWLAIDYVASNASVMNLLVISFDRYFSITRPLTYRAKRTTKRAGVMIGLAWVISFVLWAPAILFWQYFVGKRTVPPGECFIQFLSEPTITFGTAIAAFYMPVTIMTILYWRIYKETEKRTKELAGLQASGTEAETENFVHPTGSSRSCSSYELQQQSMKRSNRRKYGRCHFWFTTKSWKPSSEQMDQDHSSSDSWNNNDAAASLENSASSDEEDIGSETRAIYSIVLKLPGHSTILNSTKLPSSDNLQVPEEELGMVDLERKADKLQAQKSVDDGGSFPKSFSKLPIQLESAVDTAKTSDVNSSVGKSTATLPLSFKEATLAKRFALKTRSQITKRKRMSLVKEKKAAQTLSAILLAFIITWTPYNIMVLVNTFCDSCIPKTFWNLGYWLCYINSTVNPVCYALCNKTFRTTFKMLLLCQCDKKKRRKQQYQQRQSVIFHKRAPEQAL

NCC12CCC3CC(CC3C1)C2 (stereo not drawn)
inhibition at 10 µM [1]: < 20%
inhibition [2]: < 20%
inhibition [3]: < 20%
inhibition [4]: < 20%
inhibition [5]: < 20%
inhibition [6]: < 20%
inhibition [7]: < 20%
pKi [8]: 4.59
inhibition of tPA-induced Erk1/2 activation (active/inactive call) (Mus musculus): Active

CN(C)C(CN)c1ccccc1Cl (stereo not drawn)
inhibition at 10 µM [1]: < 20%
inhibition [2]: < 20%
inhibition [3]: < 20%
inhibition [4]: < 20%
inhibition [5]: < 20%
inhibition [6]: < 20%
inhibition [7]: < 20%
pKi (Nischarin): 5.28
pKi [8]: 4.85
inhibition of tPA-induced Erk1/2 activation (active/inactive call) (Mus musculus): Active

CN1CCNC(c2ccccc2)C1 (stereo not drawn)
inhibition at 10 µM [1]: < 20%
inhibition [2]: < 20%
inhibition [3]: < 20%
inhibition [4]: < 20%
inhibition [5]: < 20%
inhibition [6]: < 20%
inhibition [7]: < 20%
pKi [8]: 4.74
inhibition of tPA-induced Erk1/2 activation (active/inactive call) (Mus musculus): Active
